Data on 19 compounds can be found in ChEMBL document CHEMBL3244020, “Trichloroacetamidines, a new class of positive inotropic agents” (J Med Chem, 1978).

Each structure is given as a SMILES string. The source made the active and inactive calls. The rule behind the calls is not given here.

For assay [1], the species on record is Felis catus. Kind of assay: Positive inotropic activity in cat heart papillary muscle assessed as increase in contractile force up to 10 ug/mL measured for 5 to 30 mins in presence of beta-adrenergic inhibitor sotalol. It counts as functional, tissue-based. Summed up: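 Cat right-ventricular papillary muscle in Krebs–Henseleit at 37 °C, electrically driven at 1/s. Force recorded 5–30 min after compound, in the presence of the β-blocker sotalol at 10 μg/mL. Scored as mg increase in contractile force.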

Assay [2] is described as follows: Positive inotropic activity in cat heart papillary muscle assessed as increase in contractile force at 10 ug/mL measured for 5 to 30 mins. It counts as functional, Felis catus, Muscle tissue. The procedure, abridged: (§1)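 Right-ventricular cat papillary muscles in Krebs–Henseleit at 37 °C, field-stimulated at 1/s (4–10 ms, 6–10 V). Muscles equilibrated about 90 min, until force fell to 25–30% of original. Compound added and force recorded at 5, 10, 20 and 30 min, followed by ouabain 0.5 μg/mL. Positives were retested on three more preparations at ≥3 concentrations. Scored as mg increase in contractile force.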

A short description of assay [3]: Positive inotropic activity in cat heart papillary muscle assessed as increase in contractile force at 0.63 ug/mL measured for 5 to 30 mins. The format is functional, Felis catus, Muscle tissue. The procedure, abridged: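 Right-ventricular papillary muscles from cat hearts in a 100-mL bath of Krebs–Henseleit solution at 37 °C, driven electrically with square waves of 4–10 ms, 6–10 V, 1/s. Equilibrated about 90 min until force fell to 25–30% of initial. Compound added, contractile force read at 5, 10, 20 and 30 min, then ouabain 0.5 μg/mL as a responsiveness check. Positive inotropy means a rise above 20%.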

Assay [4] in a line: Positive inotropic activity in cat heart papillary muscle assessed as increase in contractile force at 2.5 ug/mL measured for 5 to 30 mins. It counts as functional, Felis catus, Muscle tissue. Summed up: as §1
Assay [5] is described as follows: Positive inotropic activity in cat heart papillary muscle assessed as concentration required to increase contractile force by 500 mg measured for 5 to 30 mins. The format is functional, Felis catus, Muscle tissue. The procedure, abridged: as §1
Assay [6] is filed under the species Felis catus. Kind of assay: Positive inotropic activity in heart papillary muscle isolated from reserpine-treated cat assessed as increase in contractile force at 10 ug/mL measured for 5 to 30 mins. It counts as functional, tissue-based. The note with it: Muscle tissue. Summed up: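 Cats pretreated with reserpine 0.5 mg/kg ip before papillary muscle isolation. Right-ventricular muscles kept in Krebs–Henseleit at 37 °C, stimulated at 1/s, and force recorded at 5–30 min after compound addition.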

`Cn1cc(CNC(=N)C(Cl)(Cl)Cl)c2ccccc21`: the outcome in the assay filed under Felis catus [1] was Active. Also, the Activity in assay [2] was found to be 201 mg.

Turning to `N=C(NCCc1ccc(O)cc1)C(Cl)(Cl)Cl`, in the assay filed under Felis catus [1], the outcome was Active. Further, the Activity in assay [2] is recorded as greater than 600 mg.

For the compound `N=C(NCC(O)c1ccccc1)C(Cl)(Cl)Cl` (centres undefined), the outcome in the assay filed under Felis catus [1] was Active. Besides, the Activity in assay [2] is greater than 600 mg.

Regarding `N=C(NCc1ccccc1)C(Cl)(Cl)Cl`, the outcome in the assay filed under Felis catus [1] was Active. Also, in assay [2], the Activity is given as less than 200 mg.

Turning to `C=CCN(C)C(=N)C(Cl)(Cl)Cl.O=C(O)/C=C\C(=O)O`, the Activity in assay [3] was less than 200 mg; in assay [2] it was greater than 600 mg; in assay [4] it was 201 mg; in assay [5] it was 5.47 µg/mL. Further, the result in the assay filed under Felis catus [1] was Active.

Turning to `Cl.N=C(NCCCNC(=N)C(Cl)(Cl)Cl)C(Cl)(Cl)Cl`, the outcome in the assay listed under Felis catus [1] was Active. Moreover, the Activity in assay [2] was less than 200 mg; in assay [5], greater than 10 µg/mL.

With `COc1cccc(CNC(=N)C(Cl)(Cl)Cl)c1.Cl`, in the assay filed under Felis catus [1], the result was Active. Also, the Activity was 201 mg in assay [2] and greater than 10 µg/mL in assay [5].

Consider `N=C(NCC(O)COc1ccccc1)C(Cl)(Cl)Cl` (centres undefined), for which the result in the assay listed under Felis catus [1] was Active. In assay [2], the Activity was 201 mg.

Regarding `N=C(NCc1cn(C(=O)c2ccccc2)c2ccccc12)C(Cl)(Cl)Cl`, the Activity was less than 200 mg in assay [3], greater than 600 mg in assay [2], 201 mg in assay [4] and 6.2 µg/mL in assay [5]. Also, the result in the assay filed under Felis catus [1] and in the assay listed under Felis catus [6] was Active.

As for `C/N=C(\NCC1CC1)C(Cl)(Cl)Cl.Cl`, the result in the assay filed under Felis catus [1] was Active. Also, in assay [2], the Activity is greater than 600 mg.

For the compound `Cc1ccc(CNC(=N)C(Cl)(Cl)Cl)cc1.Cl`, the Activity in assay [3] was less than 200 mg; in assay [2], greater than 600 mg; in assay [4], less than 200 mg; in assay [5], 8.43 µg/mL. Further, in the assay listed under Felis catus [1], the outcome was Active.

On to `CN(C)C(=N)C(Cl)(Cl)Cl.Cl`, for which the outcome in the assay listed under Felis catus [1] was Active. Moreover, the Activity in assay [2] is on record as greater than 600 mg.

For `Cl.N=C(N)C(Cl)(Cl)Cl`, the Activity is less than 200 mg in assay [3], greater than 600 mg in assay [2], 201 mg in assay [4] and 2.68 µg/mL in assay [5]. For the same compound, the result in the assay listed under Felis catus [1] and in the assay listed under Felis catus [6] was Active.

Consider `Cl.N=C(NCCCO)C(Cl)(Cl)Cl`, for which, in the assay listed under Felis catus [1], the result was Active. The values for the Activity in assay [2], in assay [4] and in assay [5] were 201 mg, less than 200 mg and greater than 10 µg/mL, respectively.

For the compound `CC(=O)Nc1ccc(OCC(O)CNC(=N)C(Cl)(Cl)Cl)cc1` (centres undefined), in the assay listed under Felis catus [1], the result was Active. Further, the Activity in assay [2] was determined as 201 mg.

`ClC(Cl)(Cl)C1=NCCN1`: the Activity in assay [3] is less than 200 mg; in assay [2], greater than 600 mg; in assay [4], 201 mg; in assay [5], 4.86 µg/mL. For the same compound, the outcome in the assay filed under Felis catus [1] was Active.

`COc1ccccc1CNC(=N)C(Cl)(Cl)Cl.Cl`: the Activity in assay [3] was less than 200 mg; in assay [2] it was 201 mg; in assay [4], 201 mg; in assay [5], 4.75 µg/mL. Also, the result in the assay filed under Felis catus [1] and in the assay filed under Felis catus [6] was Active.

As for `C[C@H](NC(=N)C(Cl)(Cl)Cl)c1ccccc1.Cl`, the result in the assay filed under Felis catus [1] was Active. Further, the Activity in assay [2] is less than 200 mg; in assay [5] it was greater than 10 µg/mL.

As for `COC(CNC(=N)C(Cl)(Cl)Cl)COc1ccccc1` (centres undefined), the outcome in the assay listed under Felis catus [1] was Active. Further, the Activity in assay [2] was found to be 201 mg.
